Screening results: PubChem, Broad Institute
Hits are enriched below; roughly 2.5% of the tested compounds scored in any of these assays.
DENV2 CPE rescue: DENV2-induced cell death inhibition | CPE inhibition, % at 9.99 µM | actives 1.7% (n = 350,000) | DENV2-infected cells, cytopathic effect rescue, plate reader; in the data active = CPE inhibition above about 20%, passing the limit was not always enough; inconclusive = no clear call, values can overlap the other calls; tested in BHK-21 cells;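 note: 0% = median of neutral control wells and 100% = median of positive control wells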
PglD inh: PglD (C. jejuni) enzyme inhibition | purified PglD enzyme, DTNB colorimetric CoA detection | inhibition, % at 12.5 µM | actives 0.098% (n = 360,000); in the data active = inhibition above about 16%, passing the limit was not always enough; inconclusive = no clear call, values can overlap the other calls
E-selectin induc: E-selectin induction on HUVECs; P16581; HUVEC E-selectin immunofluorescence imaging; normalized: neutral wells 0, TNF-alpha wells 100; activation, % at 7.58 µM; actives 0.37% (n = 260,000); AID 686992;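 active = mean E-selectin-positive cell signal at least 10% of the positive control, reached in at least 60% of replicates, without over 20% cell loss; inconclusive = no rule given, readout overlaps actives, possibly toxicity-flagged; inactive = the rest, including those meeting only one limit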
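material = human umbilical vein endothelial cells (HUVEC), E-selectin induction | quantity = 3,000 cells/well | medium = EGM-2 growth medium on 0.1% gelatin-coated wells | technique = immunofluorescence imaging | read-out basis = % PE-positive cells | control set = TNF-alpha positive control, DMSO neutral control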
SIRT5 inh: blocks human SIRT5 desuccinylation of peptide. Purified SirT5, succinyl-peptide AMC, trypsin-coupled fluorescence. inhibition, % at 15 µM. actives 1.1% (n = 330,000). AID 652115; in the data active = inhibition above about 15%; inconclusive = no clear call, values can overlap the other calls
ERAP1 HTS inh: inhibitors of human ERAP1 aminopeptidase; recombinant ERAP1, Leu-AMC fluorescence, 60 min; inhibition, % at 10.7 µM; actives 0.15% (n = 340,000); AID 652197;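 active = mean replicate inhibition of at least 30%, or all replicates individually reaching that 30% level; inactive = mean below 30% and not every replicate reaching it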;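 note: 0% = neutral control wells and 100% = L-leucinethiol positive control wells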
Target sequence (Q9NZ08 whole entry, looked up): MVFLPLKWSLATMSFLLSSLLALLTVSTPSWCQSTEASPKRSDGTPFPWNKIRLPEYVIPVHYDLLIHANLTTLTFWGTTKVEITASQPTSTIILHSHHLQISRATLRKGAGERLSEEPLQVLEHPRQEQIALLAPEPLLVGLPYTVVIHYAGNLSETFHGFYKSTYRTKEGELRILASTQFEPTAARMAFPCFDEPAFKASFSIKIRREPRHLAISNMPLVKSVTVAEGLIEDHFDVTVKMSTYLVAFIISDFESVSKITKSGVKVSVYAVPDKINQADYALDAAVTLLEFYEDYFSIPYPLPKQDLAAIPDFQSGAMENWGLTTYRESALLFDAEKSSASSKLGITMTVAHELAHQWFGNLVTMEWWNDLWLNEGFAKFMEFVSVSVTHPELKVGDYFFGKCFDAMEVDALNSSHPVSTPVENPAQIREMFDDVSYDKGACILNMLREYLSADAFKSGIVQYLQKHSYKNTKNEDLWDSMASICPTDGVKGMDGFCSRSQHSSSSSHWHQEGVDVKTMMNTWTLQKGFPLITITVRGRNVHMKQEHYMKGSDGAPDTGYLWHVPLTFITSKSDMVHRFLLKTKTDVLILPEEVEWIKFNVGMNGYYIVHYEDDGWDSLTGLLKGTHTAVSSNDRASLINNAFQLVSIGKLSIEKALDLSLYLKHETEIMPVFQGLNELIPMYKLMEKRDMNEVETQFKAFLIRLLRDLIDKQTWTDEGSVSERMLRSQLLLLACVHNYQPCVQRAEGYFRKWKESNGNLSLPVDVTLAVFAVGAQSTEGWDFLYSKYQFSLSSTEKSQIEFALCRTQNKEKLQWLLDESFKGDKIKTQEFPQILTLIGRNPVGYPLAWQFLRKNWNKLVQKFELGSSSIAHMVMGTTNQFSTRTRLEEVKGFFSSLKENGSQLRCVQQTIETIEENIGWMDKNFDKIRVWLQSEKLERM
* marks the source's active call; other numbers are inactive results.

Results for O=C(C1CCOCC1)N1CC(=O)N2[C@H](C1)[C@@H](c1ccc(-c3ccccc3F)cc1)[C@@H]2CO ?
DENV2 CPE rescue: 23.0*; E-selectin induc: 0.8; SIRT5 inh: -3.5; ERAP1 HTS inh: -1.4

What do the screens show for `Cc1oc(-c2ccc(-c3ccccc3)cc2)nc1CN(C)C1CCOC1` (stereo unspecified)?
DENV2 CPE rescue: -4.4; PglD inh: 3.0; E-selectin induc: 0.0; SIRT5 inh: 17.6*; ERAP1 HTS inh: 2.1

What do the screens show for `C[C@@H]1CN([C@H](C)CO)C(=O)CCCn2nncc2CO[C@H]1CN(C)C(=O)Nc1ccccc1C(F)(F)F`?
DENV2 CPE rescue: -10.8; PglD inh: -0.6; E-selectin induc: -0.2; SIRT5 inh: 7.4; ERAP1 HTS inh: -0.9

Results for COc1ccc(NC(=O)Nc2ccc3c(c2)C(=O)N([C@@H](C)CO)C[C@H](C)[C@@H](CN(C)C)O3)cc1 ?
DENV2 CPE rescue: 0.8; PglD inh: 6.5; E-selectin induc: 41.0*; SIRT5 inh: -3.0; ERAP1 HTS inh: 0.9

Results for CN(C)/C=C/C(=O)c1ccc2noc(-c3ccccc3)c2c1 ?
DENV2 CPE rescue: 5.8; PglD inh: 2.2; E-selectin induc: -0.1; SIRT5 inh: -3.1; ERAP1 HTS inh: 1.8

How did C[C@@H]1CCCCO[C@@H](CN(C)C(=O)Nc2cccc3ccccc23)[C@H](C)CN([C@@H](C)CO)C(=O)c2cc(NS(=O)(=O)c3cn(C)cn3)ccc2O1 do in these assays?
DENV2 CPE rescue: 21.5*; PglD inh: -3.3; E-selectin induc: 0.0

Results for CC(C)=CCN1CCN(Cc2cn(C(C)C)c3ccccc23)CC1CCO (stereo unspecified) ?
DENV2 CPE rescue: -7.1; PglD inh: -13.1; SIRT5 inh: 22.0*; ERAP1 HTS inh: -1.3

Results for COc1ccc(-c2nc3cc(C)c(Br)c(C)n3c2CC(C)(C)C)cc1OC ?
DENV2 CPE rescue: -8.6; PglD inh: -1.8; E-selectin induc: 177.4*; SIRT5 inh: -4.2

Results for Cc1cc(NS(=O)(=O)c2ccc(NC(=O)c3ccc(Cl)cc3Cl)cc2)no1 ?
DENV2 CPE rescue: -2.0; PglD inh: 6.7; E-selectin induc: -0.1; SIRT5 inh: -1.3; ERAP1 HTS inh: -6.8

What do the screens show for `COc1ccc(NC(=O)N(C)C[C@H]2Oc3ccc(NS(=O)(=O)c4ccccc4)cc3C(=O)N([C@H](C)CO)C[C@H]2C)cc1`?
DENV2 CPE rescue: 3.6; PglD inh: 1.4; SIRT5 inh: -0.7; ERAP1 HTS inh: 3.9

What do the screens show for `CO[C@H]1CN(C)C(=O)c2cc(NS(=O)(=O)c3ccccc3F)ccc2OC[C@@H](C)NC[C@@H]1C`?
DENV2 CPE rescue: 65.4*; PglD inh: -4.7; E-selectin induc: 0.0; SIRT5 inh: -0.2; ERAP1 HTS inh: -3.2

What do the screens show for `C[C@H]1CN([C@@H](C)CO)C(=O)c2cc(-c3ccccc3)cnc2O[C@H]1CN(C)Cc1ccccc1`?
DENV2 CPE rescue: -2.4; PglD inh: 3.6; E-selectin induc: -0.1; SIRT5 inh: 0.0; ERAP1 HTS inh: 0.4

How did Cc1cccc(S(=O)(=O)N2C[C@@H]3N[C@H](C2)C3c2ccc(-c3cncnc3)cc2)c1 (stereo partly specified) do in these assays?
DENV2 CPE rescue: 0.1; E-selectin induc: -0.1

How did COc1ccc(CN(C)C[C@H]2OCCCC[C@H](C)Oc3ccc(N(C)C)cc3C(=O)N([C@H](C)CO)C[C@H]2C)cc1 do in these assays?
DENV2 CPE rescue: 3.5; PglD inh: -0.2; E-selectin induc: -0.3; SIRT5 inh: 21.9*; ERAP1 HTS inh: -0.3

What do the screens show for `CCOc1cc(/C=C/c2nc3cc(C)c(C)cc3s2)ccc1OCC(=O)N1CCOCC1`?
DENV2 CPE rescue: -0.2; PglD inh: 4.7; E-selectin induc: -2.4; SIRT5 inh: -2.2; ERAP1 HTS inh: 36.5*

What do the screens show for `Cc1ccc2[nH]c(-c3cccc(F)c3)cc(=O)c2c1`?
PglD inh: -2.0; E-selectin induc: 0.1; SIRT5 inh: -0.8; ERAP1 HTS inh: 0.4

How did N=C1/C(=C\c2ccc(-c3ccc(C(=O)O)cc3)o2)C(=O)N=C2SC=C(c3ccccc3)N12 do in these assays?
DENV2 CPE rescue: 5.6; PglD inh: -1.6; SIRT5 inh: 4.6; ERAP1 HTS inh: 3.1

Results for O=C(CN1CCOCC1)NCC[C@@H]1CC[C@H](NC(=O)Nc2ccc(F)cc2)[C@H](CO)O1 ?
DENV2 CPE rescue: -1.7; PglD inh: -1.8; E-selectin induc: -1.7; SIRT5 inh: 25.9*; ERAP1 HTS inh: -0.4

Results for O=C(OCC(=O)N1CCCCCC1)c1ccc(Cl)c(S(=O)(=O)N2CCCC2)c1 ?
DENV2 CPE rescue: -4.0; PglD inh: 1.0; E-selectin induc: 1.0; SIRT5 inh: -4.1; ERAP1 HTS inh: -1.0

Results for COc1ccc(CN(C)C[C@@H]2Oc3ccc(NC(=O)CCC(F)(F)F)cc3C(=O)N([C@H](C)CO)C[C@@H]2C)cc1 ?
DENV2 CPE rescue: 3.6; PglD inh: -2.2; SIRT5 inh: -2.3; ERAP1 HTS inh: -0.8

How did O=C(CSCc1ccc([N+](=O)[O-])cc1)Nc1ccc(S(=O)(=O)N2CCCCCC2)cc1 do in these assays?
DENV2 CPE rescue: 79.7*; PglD inh: -5.0; E-selectin induc: -0.9; SIRT5 inh: 1.4; ERAP1 HTS inh: 1.8

Results for CCC(C)C(=O)N1c2ccccc2C(=C2SC(C(=O)OC)=C(C(=O)OC)S2)C(=S)C1(C)C (stereo unspecified) ?
PglD inh: -3.0; SIRT5 inh: -8.2; ERAP1 HTS inh: 3.4

What do the screens show for `C[C@@H]1CN([C@H](C)CO)C(=O)CCCn2nncc2CO[C@@H]1CN(C)C(=O)Nc1ccccc1C(F)(F)F`?
DENV2 CPE rescue: -4.7; PglD inh: 1.5; E-selectin induc: 0.0; SIRT5 inh: 2.4; ERAP1 HTS inh: 1.7

Results for C[C@@H]1CN([C@@H](C)CO)C(=O)Cc2cc(NS(=O)(=O)c3ccccc3)ccc2O[C@@H]1CN(C)Cc1ccc(-c2ccccc2)cc1 ?
DENV2 CPE rescue: 44.0*; PglD inh: 3.3; E-selectin induc: 0.0; SIRT5 inh: 11.5; ERAP1 HTS inh: -1.3

How did C[C@H](CO)N1C[C@H](C)[C@H](CN(C)S(=O)(=O)c2cccc(F)c2)Oc2cc(C#CCN(C)C)ccc2S1(=O)=O do in these assays?
DENV2 CPE rescue: -1.5; PglD inh: 0.5; E-selectin induc: 0.0; SIRT5 inh: 5.0; ERAP1 HTS inh: -0.6

What do the screens show for `O=C(NCc1nc2ccccc2[nH]1)C1=C[C@@H](c2csc3ccccc23)C[C@@H](OCCCCO)O1`?
DENV2 CPE rescue: -5.7; PglD inh: -0.6; E-selectin induc: 0.0; SIRT5 inh: 9.3; ERAP1 HTS inh: -2.0

What do the screens show for `Cc1noc(C)c1COc1ccccc1C(=O)Nc1cccc(S(=O)(=O)N(C)C)c1`?
DENV2 CPE rescue: 11.2; PglD inh: 2.3; E-selectin induc: -0.2; SIRT5 inh: 1.2; ERAP1 HTS inh: -0.1

What do the screens show for `CN1CCCCN2[C@@H](CO)[C@H](c3ccc(-c4ccccc4)cc3)[C@@H]2C1`?
DENV2 CPE rescue: 32.3*; PglD inh: -1.0; E-selectin induc: 0.3; SIRT5 inh: -1.6; ERAP1 HTS inh: -0.9

How did CC(C)Cc1nc2sc3c(=O)[nH]cnc3c2c2c1CCCC2 do in these assays?
DENV2 CPE rescue: -4.4; SIRT5 inh: 2.8; ERAP1 HTS inh: -0.1

What do the screens show for `CCOC(=O)C1(CC2CC2)CCN(Cc2cn[nH]c2-c2cccc(F)c2)CC1`?
SIRT5 inh: 17.1*; ERAP1 HTS inh: -2.0

Results for Cc1ccc(NC(=O)c2nc[nH]c2C(=O)N[C@@H](C)C(=O)OC(C)(C)C)cc1 ?
DENV2 CPE rescue: 97.6*; PglD inh: 9.8; E-selectin induc: -0.1

What do the screens show for `Cc1cccc(NC(=O)c2nc[nH]c2C(=O)NC[C@H](C)O)c1`?
DENV2 CPE rescue: 5.7; PglD inh: 2.6; E-selectin induc: 0.1; SIRT5 inh: 26.8*; ERAP1 HTS inh: 16.1

What do the screens show for `COc1ccc(S(=O)(=O)N2CCC(NC(=O)C(Cc3cccc(OC)c3OC)NC(C)=O)CC2)cc1` (stereo unspecified)?
DENV2 CPE rescue: 10.2; SIRT5 inh: 18.1*; ERAP1 HTS inh: -1.9
